Substrate in data set [1]: CC(C)=CCc1c(O)cc(C(=O)[C@H]2[C@@H](c3c(O)ccc(C(=O)/C=C/c4ccc(O)cc4)c3O)C=C(C)C[C@@H]2c2ccc(O)cc2O)cc1O
Nature of the data set: (§1) Activity at human recombinant PTP1B. The method in brief:
(§2)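 Recombinant human PTP1B (0.1 μg) incubated with 2 mM p-NPP in 50 mM citrate pH 6.0, 0.1 M NaCl, 1 mM EDTA, 1 mM DTT, with or without inhibitor. Incubation 37 °C for 30 min, stopped with 10 M NaOH. p-Nitrophenol read by absorbance at 405 nm, corrected for nonenzymatic p-NPP hydrolysis without enzyme. Values are mean ± SD of triplicates.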

Substrate in data set [2]: CC(C)=CCC/C(C)=C/Cc1c(O)cc(O)cc1-c1cc2ccc(O)cc2o1
Described as §1. The method in brief: as §2

Substrate in data set [3]: CC(C)=CCC/C(C)=C\CC/C(C)=C\Cc1c(O)cc(O)cc1-c1cc2ccc(O)cc2o1
The description is as §1. The essentials:
as §2

Substrate in data set [4]: CC(C)=CCC/C(C)=C/Cc1c(O)ccc2cc(-c3cc(O)cc(O)c3CC=C(C)C)oc12
Described as §1. The essentials:
as §2

Substrate in data set [5]: CC(C)=CCc1c(O)cc(C(=O)[C@H]2[C@@H](c3c(O)ccc(C(=O)/C=C/c4ccc(O)cc4)c3O)C=C(C)C[C@@H]2c2ccc(O)cc2)cc1O
The description is as §1. The essentials: as §2

Substrate in data set [6]: CC(C)=CCc1c(O)cc(C(=O)[C@H]2[C@@H](c3c(O)ccc(C(=O)/C=C/c4ccc(O)cc4O)c3O)C=C(C)C[C@@H]2c2ccc(O)cc2O)cc1O
The description is as §1. The essentials:
as §2

B1: Tyrosine-protein phosphatase non-receptor type 1 (Homo sapiens), P18031 (protein)
chain: MEMEKEFEQIDKSGSWAAIYQDIRHEASDFPCRVAKLPKNKNRNRYRDVSPFDHSRIKLHQEDNDYINASLIKMEEAQRSYILTQGPLPNTCGHFWEMVWEQKSRGVVMLNRVMEKGSLKCAQYWPQKEEKEMIFEDTNLKLTLISEDIKSYYTVRQLELENLTTQETREILHFHYTTWPDFGVPESPASFLNFLFKVRESGSLSPEHGPVVVHCSAGIGRSGTFCLADTCLLLMDKRKDPSSVDIKKVLLEMRKFRMGLIQTADQLRFSYLAVIEGAKFIMGDSSVQDQWKELSHEDLEPPPEHIPPPPRPPKRILEPHNGKCREFFPNHQWVKEETQEDKDCPIKEEKGSPLNAAPYGIESMSQDTEVRSRVVGGSLRGAQAASPAKGEPSLPEKDEDHALSYWKPFLVNMCVATVLTAGAYLCYRFLFNSNT
Consider B1, for which the Km (in general, the concentration of substrate that gives half-maximal velocity) in data set [1] turned out to be 1640 µM; in data set [2], 1250 µM; in data set [3] it was 3170 µM; in data set [4] it was 2080 µM; in data set [5] it was 1190 µM; in data set [6], 2810 µM. The Vmax (usually the rate approached at saturating substrate) was found to be 5.95 µM/min in data set [1]; 6.58 µM/min in data set [2]; 5.49 µM/min in data set [3]; 5.78 µM/min in data set [4]; 6.71 µM/min in data set [5]; 5.41 µM/min in data set [6].
